# Hits are enriched below; roughly 1.5% of the tested compounds scored in any of these assays.
# CSN deneddyl inh: CSN deneddylation inhibition. AID 651999. actives 0.38% (n = 360,000). Q92905. inhibition, % at 12.5 µM. Purified CSN, SCF-Nedd8-OG deneddylation, fluorescence polarization;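 active means pattern-corrected inhibition above about 35%, with an unprinted fluorescence ratio check between 0.5 and 1.5, limit read from the data, passing the limit was not always enough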;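 further: 0% = enzyme with substrate and 100% = substrate without enzyme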
#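 Detection – fluorescence polarization · System – HEK293T-derived human Csn5 enzyme · Controls – substrate-only high control, full reaction low control · Timing – 90 min, room temperature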
# EBNA-1 inh: blocks EBNA-1 binding to DNA; EBNA-1 DNA binding, fluorescence polarization; inhibition, % at 14.8 µM; actives 0.34% (n = 300,000); AID 1950; in the data active means inhibition above about 28%
# LANA-H2B inh: blocks KSHV LANA binding to histone H2A/H2B; AID 2629; inhibition, % (no concentration beside the values); actives 0.6% (n = 320,000); cell-free LANA-H2A/H2B peptide, fluorescence polarization; in the data active means inhibition mostly above about 10%, no sharp cut-off; inactive means mostly below about 6.7%
# Bfl-1 A1 inh: inhibitors of the anti-apoptotic protein A1, read as caspase activation | caspase activation, % (concentration not given with the values) | actives 0.066% (n = 330,000) | MEF A1-2A-BIM cells, Caspase-Glo 3/7 luminescence, 3 h; percent of clofoctol response, vehicle zero;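 active means over half of replicate activation scores above 10%, or exactly half above 10 with the replicate mean above 10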
# HNF4A DNA FP: change in binding of human HNF4 alpha to DNA | HNF4a-FITC DNA binding, fluorescence polarization, 1 h | AID 1224865 | activity change, % at 10 µM | actives 0.3% (n = 360,000); in the data active means activity change above about 30%, passing the limit was not always enough
# ZTA DNA inh: counter-screen for EBNA-1 inhibitors: inhibitors of Epstein-Barr virus ZTA | P03206 | inhibition, % at 11 µM | actives 0.15% (n = 320,000) | ZTA-DNA binding, fluorescence polarization; in the data active means inhibition above about 33%
# CSN5 deneddyl: validation of inhibitors of human CSN-mediated cullin deneddylation; Csn5 deneddylation of SCF-Nedd8OG, fluorescence polarization, 90 min; actives 62% (n = 540); inhibition, % at 16.6 µM; AID 720654; shares compounds with CSN deneddyl inh; in the data active means inhibition above about 50%;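 further: 0% = DMSO with enzyme and 100% = no enzyme wells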
# MMP-2 counter: MMP-2 (human) inhibition, counter-screen for CSN hits | inhibition, % at 16.6 µM | AID 720655 | recombinant MMP-2, FRET substrate fluorescence, 60 min | actives 33% (n = 540) | shares compounds with CSN deneddyl inh;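 active means corrected plate-normalized z-score of 5 or more, or -5 or less, or inhibition of 15% or more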;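 further: plate controls were DMSO wells with enzyme for no effect and buffer wells lacking MMP-2 for full effect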
# Target sequence (P08253 whole entry, looked up): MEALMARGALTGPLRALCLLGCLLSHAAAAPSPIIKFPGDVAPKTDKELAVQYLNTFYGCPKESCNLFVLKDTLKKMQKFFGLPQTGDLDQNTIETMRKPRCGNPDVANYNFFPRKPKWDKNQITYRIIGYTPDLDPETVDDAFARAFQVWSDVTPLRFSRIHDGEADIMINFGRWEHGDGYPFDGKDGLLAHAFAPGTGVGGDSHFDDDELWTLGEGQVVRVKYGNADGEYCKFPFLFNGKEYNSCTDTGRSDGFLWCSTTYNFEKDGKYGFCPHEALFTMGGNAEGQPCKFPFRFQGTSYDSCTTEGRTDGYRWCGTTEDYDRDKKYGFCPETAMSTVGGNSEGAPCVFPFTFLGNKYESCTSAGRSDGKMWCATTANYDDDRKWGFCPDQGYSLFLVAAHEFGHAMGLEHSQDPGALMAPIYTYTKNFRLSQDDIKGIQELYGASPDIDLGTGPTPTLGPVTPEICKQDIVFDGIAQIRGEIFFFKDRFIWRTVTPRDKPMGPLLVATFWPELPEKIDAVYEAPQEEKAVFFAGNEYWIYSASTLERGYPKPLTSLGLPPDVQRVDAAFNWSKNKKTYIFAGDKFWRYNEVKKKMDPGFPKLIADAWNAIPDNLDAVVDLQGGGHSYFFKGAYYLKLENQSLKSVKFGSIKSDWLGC
# Thrombin counter: counter-screen for CSN deneddylation inhibitors: bovine thrombin inhibition. AID 720656. actives 49% (n = 540). bovine thrombin cleavage of Ub4-pepOG, fluorescence polarization. inhibition, % at 16.6 µM. shares compounds with CSN deneddyl inh;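 active means inhibition at or above a set limit, with a fluorescence interference ratio between 0.5 and a set maximum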
# HNF4A confirm: change in binding of human HNF4 alpha to DNA, retest; shares compounds with HNF4A DNA FP; HNF4A-FITC DNA binding, fluorescence polarization, 1 h; activity change, % at 12.5 µM; actives 99% (n = 210); AID 1224897; call rule not given here
# Active calls of the source: *; x = no result shown.
SMILES,CSN deneddyl inh,EBNA-1 inh,LANA-H2B inh,Bfl-1 A1 inh,HNF4A DNA FP,ZTA DNA inh,HNF4A confirm,others
COc1cc(-c2cc(N)n(S(=O)(=O)c3ccccc3)n2)cc(OC)c1OC,5,6,-3,0,3,6,x,
O=[N+]([O-])c1ccc(/C=C/C2=NN(c3ccccc3)C(c3ccco3)C2)cc1 (stereo not drawn),64*,8,-6,0,83*,-5,x,CSN5 deneddyl=107*;MMP-2 counter=-18;Thrombin counter=40
CCN(CC)c1ccc(/C=N/NC(=O)c2nnn(-c3nonc3N)c2CN(C)C2CCCCC2)cc1,1,x,x,x,-3,x,x,
Cc1ccccc1NC(=O)CN1C(=O)S/C(=C\c2ccc(-c3cc(C(=O)O)ccc3C)o2)C1=O,71*,x,x,x,6,x,x,MMP-2 counter=4;Thrombin counter=8
O=C(CSc1nc2ccccc2o1)Nc1nc2c(s1)CCCC2,17,x,x,x,55*,x,48*,
CCN1/C(=C/c2ccc3cc(C)ccc3[n+]2CC)Sc2cc(C)c(C)cc21,50*,x,x,x,107*,x,x,CSN5 deneddyl=29;MMP-2 counter=7;Thrombin counter=43
CCn1c(O)c(/C=C2\C=Nc3ccccc32)sc1=Nc1ccc(C)cc1,6,9,3,0,1,8,x,
Cc1ccc(F)c(S(=O)(=O)NC(=O)C2(C)CCN2C(=O)C/C=C/c2ccccc2)c1 (stereo not drawn),-1,x,x,x,-3,x,x,
Cc1ccc(CSc2nnc(SCC(=O)N/N=C/c3c[nH]c4ccccc34)s2)cc1,61*,x,x,x,108*,x,x,CSN5 deneddyl=67*;MMP-2 counter=23*;Thrombin counter=1
CCCN1CCc2c(sc3nc(SC)n(-c4ccccc4)c(=O)c23)C1,7,6,1,0,3,8,x,
C#CCN1C(=O)S/C(=C\c2ccc(-c3ccc(C(=O)O)cc3C)o2)C1=O,39*,4,6,0,-29,24,x,MMP-2 counter=8;Thrombin counter=37*
NS(=O)(=O)c1ccc(N2CCN(C(=O)C3COc4ccccc4O3)CC2)nc1 (stereo not drawn),-2,x,x,x,-1,x,x,
COc1cccc(NC(=O)C2CC(=O)N(Cc3ccco3)C2)c1 (stereo not drawn),-3,x,3,1,2,8,x,
O=C(NCc1ccc(-c2nc3ccccc3s2)cc1)c1ccc(Br)o1,3,8,-3,-1,3,3,x,
O=C(O)c1ccc(CN2C[C@@H](CO)O[C@@H](n3cnc4c(NCc5ccco5)ncnc43)C2)cc1,0,x,x,x,0,x,x,
O=C(Nc1nc2cc3c(cc2s1)OCCO3)c1ccncc1,-1,5,-4,-6,7,2,x,
CC(C)n1cnc2c(Nc3cccc(Cl)c3)nc(NCCCO)nc21,-1,14,2,-1,1,-7,x,
Cc1ccccc1NC(=O)CS(=O)(=O)c1cn(CC(=O)N2CCOCC2)c2ccccc12,2,3,1,0,2,9,x,
COc1ccc(-c2csc(NC(=O)CSc3nc(C)nc4sc(C(=O)O)c(C)c34)n2)cc1,51*,3,-6,-1,-1,2,x,CSN5 deneddyl=-8;MMP-2 counter=13;Thrombin counter=5
CSc1nc2ccc3nc(NC(=O)c4cccs4)sc3c2s1,44*,-7,2,-3,62*,11,40*,
Cc1ccc(-n2nc3c(N4CCC(C(=O)N5CCC(C(N)=O)CC5)CC4)nnc(C)c3c2C)cc1,30,5,11,2,49*,-13,48*,
Cc1cc(/C=C2\SC(=S)N(C)C2=O)c(C)n1-c1ccc(O)cc1,51*,0,3,-3,79*,6,x,CSN5 deneddyl=181*;MMP-2 counter=5;Thrombin counter=62*
O=C(Cc1ccsc1)NNC(=O)c1ccccc1O,3,10,-3,0,0,6,x,
CCn1c(SCc2nc3scc(-c4ccccc4)c3c(=O)[nH]2)nnc1-c1cccs1,4,0,0,0,12,-10,x,
CCN(CC)c1ccc(/C=C(\C#N)C(N)=O)cc1,14,x,x,x,34*,x,46*,
SMILES,CSN deneddyl inh,EBNA-1 inh,LANA-H2B inh,Bfl-1 A1 inh,HNF4A DNA FP,ZTA DNA inh,HNF4A confirm,others
C=CCN1C(=O)/C(=C2/Sc3ccc(OC)cc3N2C)SC1=Nc1cccc(O)c1,25,-16,0,0,47*,21,70*,
Cc1ccc2c(nc3s/c(=C\c4ccc(-c5ccccc5C(=O)O)o4)c(=O)n32)c1C,102*,0,-1,0,83,8,x,CSN5 deneddyl=-27;MMP-2 counter=-27;Thrombin counter=18
Cc1ccc2c(C)nc(N/C(N)=N/S(=O)(=O)c3ccccc3)nc2c1,4,22,2,1,-2,0,x,
COc1ccc(CC(=O)Nc2nnc(C)s2)cc1,-1,2,-5,1,6,3,x,
CCC(CC)Nc1ccc(C(CC(N)=O)NC(=O)Cc2ccc(Br)cc2)cc1[N+](=O)[O-] (stereo not drawn),32,6,1,1,52*,2,37*,
COC(=O)c1ccccc1NC(=O)CSc1nnc(C(CO)NC(=O)c2ccccc2)n1C (stereo not drawn),-2,-11,6,0,-1,-5,x,
O=C(Nc1ccc([N+](=O)[O-])cc1)C(Cc1ccccc1)N1C(=O)c2cccc3cccc(c23)C1=O (stereo not drawn),24,2,3,5.5*,54*,-6,94*,
CCOC(=O)C(C)N1C(=O)S/C(=C\c2ccc(-c3ccccc3C(=O)O)o2)C1=O (stereo not drawn),48*,27,-6,1,-35,27,x,MMP-2 counter=25*;Thrombin counter=9
CC[n+]1c(/C=C2\Sc3ccccc3N2C)ccc2cccc(C)c21,70*,x,x,x,156*,x,x,CSN5 deneddyl=12;MMP-2 counter=-11;Thrombin counter=33
Cc1sc2nc(CSc3nnnn3-c3ccc(Cl)cc3)[nH]c(=O)c2c1C,34,5,x,3,38*,10,33*,
COc1ccccc1-c1csc(-n2ncc(C#N)c2N)n1,68*,3,5,0,241,21,x,CSN5 deneddyl=-6;MMP-2 counter=72*;Thrombin counter=17*
Cc1cccc(N=C2NC(=O)/C(=C/C=C/c3ccco3)S2)c1C,58*,1,0,0,-18,14,x,CSN5 deneddyl=63*;MMP-2 counter=18*;Thrombin counter=38*
O=C(O)C1CSC(c2ccc(O)c([N+](=O)[O-])c2)N1 (stereo not drawn),10,x,x,x,1,x,x,
COCCN(CC(=O)NC1CCCCC1)C(=O)/C=C/C(=O)c1ccc(OC)cc1O,6,x,x,x,2,x,x,
CCC1CCC(N2CCN(c3ccccc3F)CC2)CC1 (stereo not drawn),-1,-2,1,-1,-5,2,x,

# Screening results as filed in PubChem BioAssay.
